Experimental findings from PMC11303814 (Nature Communications, 2024) are described below.

Changes are numbered by the printed parent chain.

Common to all, as to assay type: cell-based
One assay concerns the target T1, rP2X7-I214G (Rattus norvegicus, UniProt Q64663, I214G).
T1 sequence (Q64663 1-595 I214G): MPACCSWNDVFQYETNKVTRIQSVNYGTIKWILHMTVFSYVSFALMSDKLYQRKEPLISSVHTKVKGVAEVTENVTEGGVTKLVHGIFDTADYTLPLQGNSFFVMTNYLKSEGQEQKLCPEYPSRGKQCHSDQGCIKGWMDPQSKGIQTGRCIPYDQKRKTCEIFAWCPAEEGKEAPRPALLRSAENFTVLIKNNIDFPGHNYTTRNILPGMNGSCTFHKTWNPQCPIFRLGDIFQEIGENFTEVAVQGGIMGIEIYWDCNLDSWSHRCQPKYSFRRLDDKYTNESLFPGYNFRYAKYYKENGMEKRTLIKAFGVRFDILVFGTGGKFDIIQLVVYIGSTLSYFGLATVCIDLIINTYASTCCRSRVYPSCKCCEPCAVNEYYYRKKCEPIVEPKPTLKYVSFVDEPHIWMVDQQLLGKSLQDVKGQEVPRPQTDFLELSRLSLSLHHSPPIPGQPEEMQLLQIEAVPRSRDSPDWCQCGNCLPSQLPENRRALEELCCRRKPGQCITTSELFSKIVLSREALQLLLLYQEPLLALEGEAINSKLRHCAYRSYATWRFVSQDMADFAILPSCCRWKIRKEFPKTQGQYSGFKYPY
The assay is described as follows: TEVC deactivation time. Particulars: after 100 μM ATP or 10 μM BzATP. The gist of the method: (§1)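 Xenopus oocytes injected with 50 nL of 10 ng/µL mutant rP2X7 mRNA, expressed ~20 h, clamped in pH 7.4 HEPES buffer with 0.1 mM flufenamic acid and EDTA. Currents were evoked by 100 µM ATP or 10 µM BzATP. τ is the time for current to return to 63% of baseline after agonist removal, from a one- or two-phase decay fit. Done in triplicate over first to third applications per oocyte; mean ± SD.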

The target of a further assay is T2, rP2X7-R125A (Rattus norvegicus, UniProt Q64663, R125A).
T2 sequence (Q64663 1-595 R125A): T1 sequence (Q64663 1-595 I214G) with R125A, G214I
The assay is described as follows: TEVC dose response. Particulars: read-out: EC50 (apparent affinity), mean ± SD, triplicate. The gist of the method: (§2)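 TEVC was run on Xenopus oocytes ~20 h after injection of wild-type or mutant rP2X7 mRNA, in pH 7.4 HEPES buffer with 0.1 mM flufenamic acid. Receptors were facilitated at 100 µM before recording. Dilution series: ATP 1.5 mM–2 µM (7 points), BzATP 300–0.14 µM (8 points). Responses were normalized to the largest concentration, fitted by nonlinear regression for EC50, and averaged across triplicates (mean ± SD).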

Another assay concerns the target T3, rP2X7-R125A/Q143A (Rattus norvegicus, UniProt Q64663, Q143A/R125A).
T3 sequence (Q64663 1-595 R125A/Q143A): T1 sequence (Q64663 1-595 I214G) with R125A, Q143A, G214I
Briefly: TEVC dose response. Particulars: read-out: EC50 (apparent affinity), mean ± SD, triplicate. The gist of the method:
as §2

The next assay concerns the target T4, rP2X7 K127A (Rattus norvegicus, UniProt Q64663, K127A).
T4 sequence (Q64663 1-595 K127A): T1 sequence (Q64663 1-595 I214G) with K127A, G214I
The assay is described as follows: TEVC deactivation time. Conditions: after 100 μM ATP or 10 μM BzATP. The gist of the method: as §1

A word on the EC50: it is the midpoint of the concentration-response curve. As to `Nc1ncnc2c1ncn2[C@@H]1O[C@H](COP(=O)(O)OP(=O)(O)OP(=O)(O)O)[C@@H](O)[C@H]1O` [ATP], the “deactivation lifetime τ” value on rP2X7-I214G amounted to 2.9 ± 0.2 s; at rP2X7 K127A, 2.3 ± 0.7 s. The EC50 at rP2X7-R125A was determined as 41 ± 14 µM; on rP2X7-R125A/Q143A, 114 ± 30 µM.

Consider BzATP, for which the “deactivation lifetime τ” value amounted to 8.9 ± 2.2 s at rP2X7-I214G and 21 ± 6.2 s on rP2X7 K127A. The half-maximal effective concentration (EC50) on rP2X7-R125A turned out to be 5 ± 1 µM; at rP2X7-R125A/Q143A, 18 ± 4 µM.
